A short description of series [1]: Antiradical activity assessed as DPPH radical scavenging activity at 1500 uM by spectrophotometry relative to control. It is filed as physicochemical. Put shortly:
(§1)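 Sample (150–1500 μM; MeOH, or Et2O for lycopene, β-carotene, astaxanthin) added to 150 μM DPPH in MeOH and kept in the dark at ~20 °C for 60 min. Absorbance read at 520 nm. Activity = 100 × (1 − Asample/Acontrol), with control lacking sample. Triplicates; Tukey's test and Pearson correlation.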
(Loss of DPPH colour is used to gauge radical scavenging.)

Series [2] in a line: Antiradical activity assessed as DPPH radical scavenging activity at 1050 uM by spectrophotometry relative to control. It is filed as physicochemical. In a few lines: as §1
Another series deals with Lymphocyte. The experiment in a line: Antigenotoxic activity against H2O2-induced oxidative DNA damage in rat lymphocyte assessed as cauda tail moment at 1000 uM by comet assay. The format is functional. Put shortly:
(§2)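 Rat peripheral blood mononuclear cells isolated on Histopaque 1077, 1×10^7 cells/mL in cold PBS pH 7.4, viability >90% by trypan blue. Cells preincubated with sample in DMSO (5%) at 37 °C for 30 min, then H2O2 1 mM final, 37 °C for 10 min. Alkaline comet assay, ethidium bromide stain, image analysis of 50 cells, 400×. Mean ± SE of four values, one-way ANOVA.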

Series [3] can be described thus: Antigenotoxic activity against H2O2-induced oxidative DNA damage in rat lymphocyte assessed as tail length at 1000 uM by comet assay. It is filed as functional. Put shortly:
as §2

A short description of series [4]: Antigenotoxic activity against H2O2-induced oxidative DNA damage in rat lymphocyte assessed as olive tail moment at 500 uM by comet assay. The format is functional. Put shortly:
as §2

Series [5] can be described thus: Antigenotoxic activity against H2O2-induced oxidative DNA damage in rat lymphocyte assessed as olive tail moment at 1000 uM by comet assay. It is filed as functional. Put shortly:
as §2

A short description of series [6]: Antigenotoxic activity against H2O2-induced oxidative DNA damage in rat lymphocyte assessed as cauda tail moment at 500 uM by comet assay. It is filed as functional. Put shortly:
as §2

Series [7] in a line: Antigenotoxic activity against H2O2-induced oxidative DNA damage in rat lymphocyte assessed as tail length at 500 uM by comet assay. The format is functional. In a few lines: as §2
Series [8] in a line: Antiradical activity assessed as DPPH radical scavenging activity at 150 uM by spectrophotometry relative to control. The format is physicochemical. Put shortly: as §1
Series [9] can be described thus: Antiradical activity assessed as DPPH radical scavenging activity at 750 uM by spectrophotometry relative to control. The format is physicochemical. In a few lines: as §1

The record followed here is ChEMBL document CHEMBL1158033, “C-26 and C-30 apocarotenoids from seeds of Ditaxis heterantha with antioxidant activity and protection against DNA oxidative damage” (J Nat Prod, 2006).

Each structure is given as a SMILES string.

For `CC1=C(/C=C/C(C)=C/C=C/C(C)=C/C=C/C=C(C)/C=C/C=C(C)/C=C/C2=C(C)C(=O)[C@@H](O)CC2(C)C)C(C)(C)C[C@H](O)C1=O` [ASTAXANTHIN], the Activity in series [1] is listed as 52%; in [2], “Active”.

With `CC1=C(/C=C/C(C)=C/C=C/C(C)=C/C=C/C=C(C)/C=C/C=C(C)/C=C/C2=C(C)CCCC2(C)C)C(C)(C)CCC1` [BETA CAROTENE], the Activity in series [1] is listed as 36%; in series [2] it was “Active”.

On to `COC(=O)/C(C)=C/C=C/C(C)=C/C=C/C=C(C)/C=C/C=C(C)/C=C/[C@]12O[C@@H](CC1(C)C)C[C@]2(C)O` [DITAXIN], for which the Activity in the series on Lymphocyte came out at 12.27 a.u; in [3], 28.15 um; in series [1], 12%; in series [4], 11.58 a.u; in series [5] it was 8.21 a.u; in series [6] it was 18.8 a.u. The Activity entry in [2] is listed as “Active”; in [7], 35.94 um.

Regarding `COC(=O)/C(C)=C/C=C/C=C(C)/C=C/C=C(C)/C=C/[C@@H]1C(C)=CC(=O)CC1(C)C` [HETERANTHIN], the Activity in the series with Lymphocyte is 6.24 a.u; in series [3] it was 20.93 um; in series [1], 21%; in [8] it was “Active”; in series [4], 10.8 a.u; in [5] it was 4.4 a.u. Moreover, the Activity in [6] is 17.02 a.u; in series [2] it was “Active”; in [9], “Active”; in series [7], 34.13 um.

On to `CC(C)=CCC/C(C)=C/C=C/C(C)=C/C=C/C(C)=C/C=C/C=C(C)/C=C/C=C(C)/C=C/C=C(\C)CCC=C(C)C` [LYCOPENE], for which the Activity in series [1] was 36%; in [2], “Active”.
